# Bioassay records deposited in PubChem by several laboratories.
# HCV NS3 hel inh = blocks Hepatitis C virus NS3 helicase unwinding. NS3 helicase DNA unwinding, Cy5 molecular beacon fluorescence. 290,000 compounds, 0.56% hits. AID 1800. inhibition, % at 10.9 µM;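 active = inhibition above the mean of all tested compounds plus 3 SD, set per campaign, cut at about 35% in these data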;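 also: 0% = DMSO wells and 100% = thioflavine S control wells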
#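 Assay system: hepatitis C virus NS3 helicase domain fragment enzyme. Also added: annealed dual-labelled DNA beacon duplex, ATP-started. Timing: 1 h reaction at 25 °C, ATP-initiated. Technique: Cy5 fluorescence at 0 and 60 min, beacon hairpin quenching. Evaluation: % inhibition of unwinding. Replication: one well per compound.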
# UPR XBP1 act = adaptive UPR (XBP1) activation. activation, % at 20 µM. AID 463104. 330,000 compounds, 0.33% hits. CHO-XBP1 luciferase reporter, IRE1-XBP1 UPR activation, luminescence; percent of tunicamycin response, DMSO as zero;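 active = versus positive control, 20 µM dose yields 30% or more activation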;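 also: 100% = tunicamycin at 10 µg/mL and 0% = DMSO only wells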
#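 Assay system: IRE1-XBP1 luciferase reporter CHO line. Input: 1000 cells/well. Buffer or medium: F12 with 10% serum. Doses: 20 µM, 1% DMSO. Times: overnight seeding at 37 °C, 6 h compound treatment at 37 °C. Technique: Steady-Glo luciferase glow luminescence, 10 min after reagent addition.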
# p97 inhibitor = human p97 ATPase inhibition; P55072; recombinant p97 ATPase, Kinase-Glo ATP luminescence, 3 h; 220,000 compounds, 0.42% hits; inhibition, % at 8 µM; in the data active = inhibition above about 15%;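 also: 0% = DMSO vehicle and 100% = wells lacking enzyme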
# PfM18AAP inh-1 = PfM18AAP enzyme inhibition; recombinant PfM18AAP, H-Glu-NHMec fluorogenic cleavage; inhibition, % at 7.35 µM; 290,000 compounds, 1.2% hits;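 active = inhibition above the campaign mean inhibition over all tested compounds plus 3 SD, cut at about 28% in these data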;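 also: 0% = plate median of test compound wells and 100% = 2 mM ZnCl2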
# CHOP inh = blocks CHOP induction under ER stress | CHO-K1 CHOP-promoter luciferase, tunicamycin-induced, 15-18 h | 220,000 compounds, 3.8% hits | AID 2732 | inhibition, % at 10 µM;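 active = compounds that reduced the stress-induced luciferase reporter signal by more than about 70% of percent inhibition, limit read from the data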;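 also: 0% = tunicamycin plus vehicle and 100% = wells without tunicamycin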
# CHOP UPR activ = apoptotic UPR (CHOP) activation. CHO-CHOP luciferase reporter, luminescence; percent of tunicamycin response over DMSO baseline. activation, % at 10 µM. 330,000 compounds, 0.34% hits. AID 449763;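 active = at 10 µM dose, activation of 40% or more, normalized to positive control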;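 also: 100% = tunicamycin at 10 µg/mL and 0% = DMSO alone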
#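 Dosing – one dose, 10 µM in 0.5% DMSO · System – CHO-CHOP cells, stable luciferase reporter of PERK-eIF2a-CHOP signalling · Input – 500 cells/well · Control set – tunicamycin 10 µg/mL final as positive, DMSO-only wells as negative · Timing – 6 h compound treatment, 37 °C · Measure – % activation vs tunicamycin · Technique – luminescence read with Steady-Glo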
# PfM18AAP inh-2 = confirmation of Plasmodium falciparum M18 aspartyl aminopeptidase inhibitors. shares compounds with PfM18AAP inh-1. recombinant PfM18AAP, H-Glu-NHMec fluorogenic cleavage. inhibition, % at 7.35 µM. 2,400 compounds, 28% hits. AID 2170;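 active = mean inhibition over replicate wells above the hit cutoff set for the earlier primary screen, cut at about 29% in these data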;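 also: 0% = median of test compound wells and 100% = 2 mM ZnCl2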
# CTSL1 confirm = counter-screen for PFM18AAP inhibitors: confirmation of human cathepsin L inhibitors | 2,400 tested, under 10 active | purified cathepsin L1, Z-Leu-Arg-MCA fluorescence | shares compounds with PfM18AAP inh-1 | inhibition, % at 5.96 µM | AID 2178;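 active = average inhibition across replicates above the hit cutoff set in the earlier primary screen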;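 also: 0% = median of test compound wells and 100% = Z-Phe-Ala-diazomethylketone 1 µM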
# Target sequence (P07711 whole entry, looked up): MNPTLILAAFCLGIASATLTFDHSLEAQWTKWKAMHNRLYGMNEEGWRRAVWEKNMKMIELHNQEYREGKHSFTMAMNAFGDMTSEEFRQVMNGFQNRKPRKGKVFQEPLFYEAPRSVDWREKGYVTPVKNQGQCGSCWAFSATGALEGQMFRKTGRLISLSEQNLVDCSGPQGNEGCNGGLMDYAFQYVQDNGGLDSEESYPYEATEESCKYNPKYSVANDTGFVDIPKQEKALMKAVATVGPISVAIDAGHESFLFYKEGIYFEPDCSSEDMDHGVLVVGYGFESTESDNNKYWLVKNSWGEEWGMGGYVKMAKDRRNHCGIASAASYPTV
# CHOP confirm = confirmation of CHOP induction inhibitors; shares compounds with CHOP inh; 2,100 compounds, 45% hits; inhibition, % at 10 µM; CHO-CHOP promoter luciferase reporter, tunicamycin-induced, luminescence;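 active = mean of three repeat readings of reporter signal inhibition above a set limit, cut at about 70% in these data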;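 also: 0% = tunicamycin plus vehicle and 100% = wells lacking tunicamycin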
# UPR CHOP confirm = apoptotic UPR (CHOP) activation, confirmed | 1,000 compounds, 64% hits | shares compounds with CHOP UPR activ | activation, % at 10 µM | CHO-CHOP cells, CHOP-luciferase reporter luminescence; percent of tunicamycin response, DMSO as zero; in the data active = activation above about 33%;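 also: 0% = DMSO wells and 100% = tunicamycin 10 µg/mL wells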
# UPR XBP1 confirm = confirmation of adaptive unfolded protein response (XBP1) activators | shares compounds with UPR XBP1 act | CHO-XBP1 IRE1-XBP1 luciferase reporter, luminescence | activation, % at 20 µM | 1,000 compounds, 63% hits | AID 485299;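 active = reporter signal at least 30% of the positive control's activation in two or more of four replicate wells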;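 also: plate controls were DMSO negative control for no effect and tunicamycin 10 µg/mL positive control for full effect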
# The depositor's hits bear a star; · = no result given. Rows were chosen to be rich in hits. Some 4.5% of all compounds tested hit in one or more screens of this group.
SMILES,HCV NS3 hel inh,UPR XBP1 act,p97 inhibitor,PfM18AAP inh-1,CHOP inh,CHOP UPR activ,CHOP confirm,others
CCOC(=O)Cc1csc(NC(=O)NC2(C(F)(F)F)Oc3ccc(Cl)cc3O2)n1 (centres undefined),1,11,1,97*,105*,7,111*,PfM18AAP inh-2=73*;CTSL1 confirm=-2
N#Cc1nccnc1S(=O)(=O)c1cccs1,-4,-9,5,-88,107*,-9,105*,
O=C(Cn1cnnn1)NCc1ccccc1,-1,1,·,-13,·,-1,·,
O=C(COc1ccc(Cl)cc1Cl)Nc1ccccn1,-2,-6,-65,6,100*,-9,92*,
O=C(CSc1nnc(CNC(=O)c2ccco2)o1)Nc1cccc(Cl)c1,8,-4,·,0,·,0,·,
Oc1c(Br)cc(Br)cc1CNn1cnnc1,2,0,·,11,·,1,·,
Cc1ccc2cc(CN(Cc3ccc4c(c3)OCO4)Cc3nnnn3Cc3ccco3)c(=O)[nH]c2c1C,26,-1,-5,15,53,1,·,
Cc1[nH][nH]c(=O)c1C(c1ccc(N(C)C)c(Br)c1)c1c(C)[nH][nH]c1=O,-3,-1,6,36*,17,0,·,PfM18AAP inh-2=17;CTSL1 confirm=5
CNC(=O)COC(=O)c1cc(-c2ccco2)nc2ccccc12,35,-3,-4,6,1,-1,·,
COc1ccccc1N1C(=O)C=C(Sc2nc(C)cc(C)n2)C1=O,11,2,0,35*,32,62*,·,PfM18AAP inh-2=-322;CTSL1 confirm=-2;UPR CHOP confirm=56*
Cc1ccccc1-c1noc(-c2ccc(Cl)cc2)n1,-5,5,0,-1,-32,4,·,
COC(=O)c1ccc(C2NC(=O)c3c(sc(C)c3C)N2)cc1 (centres undefined),-7,1,7,3,-9,1,·,
O=c1c2ccccc2sn1-c1ccccc1,4,-2,0,56*,108*,9,20,PfM18AAP inh-2=52*;CTSL1 confirm=0
Cc1ccc(NC(=O)N2CCCC2C(=O)NCC2CCCCC2)cc1 (centres undefined),1,0,·,3,·,2,·,
Clc1cccc(Cl)c1CSc1cc2c(nn1)-c1ccccc1CC2,2,5,1,0,3,4,·,
COc1ccc(NC(=O)CN(C)C(=O)CN2C(=O)NC3(CCCC3)C2=O)cc1,·,0,·,·,·,2,·,
Cc1ccc(NC(=O)c2ncn(CC(=O)NCc3ccc4c(c3)OCO4)n2)cc1C,·,3,·,·,·,6,·,
COc1ccc(C)cc1S(=O)(=O)NNc1nc(C)cc(C)n1,·,-4,·,·,·,-1,·,
O=C(N/N=C/c1ccc(O)c(O)c1)NC12CC3CC(CC(C3)C1)C2,-3,42*,·,48*,·,145*,·,PfM18AAP inh-2=13;CTSL1 confirm=-1;UPR CHOP confirm=157*
Cc1nc2ccccn2c1C(=O)NNC(=O)Nc1cccc(C(F)(F)F)c1,10,-7,·,64*,·,1,·,PfM18AAP inh-2=33*;CTSL1 confirm=8
Cc1ccc(S(=O)(=O)NCc2ccccc2)cc1C(=O)NCC(C)(C)N1CCOCC1,·,-1,·,·,·,2,·,
O=C(Nc1ccc(OC(F)F)c(Cl)c1)Nc1ccc2c(c1)OCO2,-17,5,-7,2,106*,3,67,
CCc1nc(SCC(=O)Nc2nccs2)c2oc3ccccc3c2n1,-3,21,-11,-12,102*,-1,23,
COC(=O)c1cc([N+](=O)[O-])c(-n2cncn2)c([N+](=O)[O-])c1,12,·,5,83*,110*,·,17,PfM18AAP inh-2=44*;CTSL1 confirm=-4
C=C(C)COc1ccc(-c2n[nH]c(C)c2-c2ccc(OC)cc2)c(O)c1,-10,-5,1,0,107*,-1,29,
SMILES,HCV NS3 hel inh,UPR XBP1 act,p97 inhibitor,PfM18AAP inh-1,CHOP inh,CHOP UPR activ,CHOP confirm,others
Nc1c(C(=O)Nn2cnnc2)cc([N+](=O)[O-])cc1[N+](=O)[O-],14,0,5,63*,-8,2,·,PfM18AAP inh-2=56*;CTSL1 confirm=4
Nc1ncnc(Sc2ncccn2)c1[N+](=O)[O-],4,·,2,34*,104*,·,45,PfM18AAP inh-2=-90;CTSL1 confirm=2
CCCc1cnc(NCCNCC(O)COc2ccc(Cl)c(Cl)c2)nc1 (centres undefined),-43,-2,-9,4,2,1,·,
COc1ccc(N2CSC3=C(C#N)C(c4ccc(OC)c(OC)c4)CC(=O)N3C2)c(OC)c1 (centres undefined),20,-1,-2,18,-6,1,·,
Oc1c(Br)cc(Br)cc1C=Nc1ccc2[nH]ncc2c1,12,-5,9,21,61,-2,·,
CN1CCCN(S(=O)(=O)c2ccc(O)c(C(=O)O)c2)CC1,6,1,·,8,·,0,·,
COc1cc(/C=N/NC(=O)c2cc(-c3cccc(OC(C)C)c3)nc3ccccc23)ccc1O,·,1,·,·,·,11,·,
Cc1ccn2cc(-c3ccc(O)c(O)c3)nc2c1,3,-4,·,72*,·,120*,·,PfM18AAP inh-2=51*;CTSL1 confirm=-8;UPR CHOP confirm=57*
COC(=O)C1=C(C)NC(C)=C(C(=O)OC)C1/C=C/c1ccccc1,0,3,0,0,20,2,·,
O=C(/C=C/c1ccc(O)c(O)c1)c1ccccc1O,-10,5,12,72*,-127,93*,·,PfM18AAP inh-2=61*;CTSL1 confirm=3;UPR CHOP confirm=81*
CCCN(CC(=O)Nc1cc(C)on1)CC(=O)Nc1ccccc1C,·,-1,·,·,·,-1,·,
CN(C)C(CNC(=O)c1cccc(S(=O)(=O)NCc2ccccc2)c1)c1ccco1 (centres undefined),·,-4,·,·,·,1,·,
